Results: ChEMBL document CHEMBL1152663, “Antimalarial and antitrypanosomal activity of a series of amide and sulfonamide derivatives of a 2,5-diaminobenzophenone” (Bioorg Med Chem, 2009)
Calls of active or inactive are those of the source. No cut-off for these calls is given here.

Assays:
[1] = molecular target: T1, Multidrug resistance protein Pgh1 (Plasmodium falciparum) (UniProt Q9NG76); experiment: Inhibition of Plasmodium PGH1-mediated fluorochrome accumulation into parasite digestive vacuole at […] concentration
T1 sequence (whole entry): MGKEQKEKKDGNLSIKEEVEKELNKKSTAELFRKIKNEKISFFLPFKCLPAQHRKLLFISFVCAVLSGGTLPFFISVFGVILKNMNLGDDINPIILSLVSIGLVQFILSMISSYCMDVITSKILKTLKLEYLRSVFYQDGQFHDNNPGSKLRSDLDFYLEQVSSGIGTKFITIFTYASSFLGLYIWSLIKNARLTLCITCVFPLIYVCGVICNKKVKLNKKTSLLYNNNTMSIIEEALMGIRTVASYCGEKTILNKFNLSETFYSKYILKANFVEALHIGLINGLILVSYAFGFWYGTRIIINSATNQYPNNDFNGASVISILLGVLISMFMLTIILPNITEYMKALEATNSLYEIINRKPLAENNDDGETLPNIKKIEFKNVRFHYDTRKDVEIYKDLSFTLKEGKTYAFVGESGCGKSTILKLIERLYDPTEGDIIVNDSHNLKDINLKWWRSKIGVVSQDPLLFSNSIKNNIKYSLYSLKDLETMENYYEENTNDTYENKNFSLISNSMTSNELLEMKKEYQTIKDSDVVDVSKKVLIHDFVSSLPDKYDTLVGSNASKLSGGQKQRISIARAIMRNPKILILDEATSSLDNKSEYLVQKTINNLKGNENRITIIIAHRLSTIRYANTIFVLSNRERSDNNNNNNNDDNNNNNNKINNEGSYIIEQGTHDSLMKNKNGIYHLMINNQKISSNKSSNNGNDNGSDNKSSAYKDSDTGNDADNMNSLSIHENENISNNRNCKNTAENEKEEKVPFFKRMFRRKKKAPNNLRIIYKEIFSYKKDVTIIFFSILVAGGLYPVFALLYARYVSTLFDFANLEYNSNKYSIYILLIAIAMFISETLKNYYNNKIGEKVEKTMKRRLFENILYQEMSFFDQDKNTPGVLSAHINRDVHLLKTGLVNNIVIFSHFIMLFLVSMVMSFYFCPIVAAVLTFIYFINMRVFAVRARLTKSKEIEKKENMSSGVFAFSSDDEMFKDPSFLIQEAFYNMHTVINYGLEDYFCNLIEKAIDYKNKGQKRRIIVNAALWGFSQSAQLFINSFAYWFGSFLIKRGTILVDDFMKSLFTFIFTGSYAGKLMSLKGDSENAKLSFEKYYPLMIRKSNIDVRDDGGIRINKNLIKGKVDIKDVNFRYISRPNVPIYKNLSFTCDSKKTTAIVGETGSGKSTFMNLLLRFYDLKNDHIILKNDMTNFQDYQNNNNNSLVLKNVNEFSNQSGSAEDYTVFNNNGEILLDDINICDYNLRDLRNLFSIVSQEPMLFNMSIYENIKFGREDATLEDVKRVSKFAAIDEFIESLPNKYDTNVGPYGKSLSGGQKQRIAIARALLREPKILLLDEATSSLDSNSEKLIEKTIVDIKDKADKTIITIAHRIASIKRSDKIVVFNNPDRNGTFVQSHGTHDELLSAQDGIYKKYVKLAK

Plasmodium falciparum = experiment: Antimalarial activity against Plasmodium falciparum Dd2 […] cells after 72 hrs by [3H]hypoxanthine incorporation assay; format: functional, organism-based
Method in brief: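 Synchronized (sorbitol) blood-stage P. falciparum Dd2 cultures exposed to a range of compound concentrations for 72 h; growth read by [³H]-hypoxanthine incorporation, percent inhibition used to derive IC₅₀. At least three independent repeats, mean ± SEM.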

[2] = Cytotoxicity against human HeLa cells after 72 hrs by methylene blue staining; format: cell-based
Method in brief: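 HeLa cells in RPMI 1640 with 10% heat-inactivated FBS and gentamicin; ~10,000 cells/well preincubated 48 h, then exposed to compound (DMSO stock 10 mg/mL diluted 1:200) for 72 h at 37 °C, 5% CO₂. Glutaraldehyde fixation, 0.05% methylene blue staining, elution with 0.33 M HCl, OD 660 nm.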

[3] = test system: Trypanosoma brucei brucei; experiment: Antitrypanosomal activity against Trypanosoma brucei brucei TC221 after 72 hrs by alamar blue assay; format: functional, organism-based; settings: TC221, 72 h
Method in brief: (§1)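 T. b. brucei TC 221 trypomastigotes grown in Baltz medium; 10⁴ parasites/mL exposed to graded compound concentrations (DMSO or 0.1 M NaOH solutions) at 37 °C, 5% CO₂. Alamar Blue absorbance at 550 nm (reference 630 nm) read at 48 h and 72 h. Parasite-only and compound-only controls; ED₅₀ by linear interpolation of three measurements.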

[4] = test system: Trypanosoma brucei brucei; experiment: Antitrypanosomal activity against Trypanosoma brucei brucei TC221 after 48 hrs by alamar blue assay; format: functional, organism-based; settings: TC221, 48 h; method in brief: as §1
[5] = Selectivity index, ratio of CC50 for human HeLa cells to IC50 for Plasmodium falciparum Dd2 […] cells; format: functional
Method in brief: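 Selectivity index computed as HeLa CC₅₀ (72 h methylene blue assay) divided by P. falciparum Dd2 IC₅₀ (72 h [³H]-hypoxanthine assay).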

[6] = molecular target: ATP-dependent translocase ABCB1 (Homo sapiens, UniProt P08183); experiment: Inhibition of ABCB1 overexpressed in human CCRF-CEM/VCR1000 cell assessed as inhibition of daunomycin efflux after 30 mins by FACS analysis

Row | Structure (SMILES) | inhibition [1] | IC50 (Plasmodium falciparum) | CC50 at 72 h [2] | IC50 [3] | IC50 [4] | Ratio CC50/IC50 [5] | EC50 [6]
1 | CC(=O)Nc1ccc(NC(=O)CN2CCN(C)CC2)c(C(=O)c2ccccc2)c1 | inactive | 9.45 µM | 53 µM | 22.9 µM | 23.1 µM | 6 | 
2 | CCC(=O)Nc1ccc(NC(=O)CN2CCN(C)CC2)c(C(=O)c2ccccc2)c1 | inactive | > 16 µM | > 122 µM | 71.5 µM | 53.4 µM | >8 | 
3 | CC(C)N(C(=O)Nc1ccc(NC(=O)C(c2ccccc2)N2CCN(C)CC2)c(C(=O)c2ccccc2)c1)C(C)C (configuration not stated) | inactive | 0.11 µM | 4 µM |  |  | 36 | 0.46 µM
4 | CN1CCN(C(C(=O)Nc2ccc(NC(=O)C(C)(C)C)cc2C(=O)c2ccccc2)c2ccccc2)CC1 (racemic) | inactive | 3.04 µM | 45 µM | 4.67 µM | 11.4 µM | 15 | 0.39 µM
5 | CN1CCN(C(C(=O)Nc2ccc(NC(=O)Cc3ccccc3)cc2C(=O)c2ccccc2)c2ccccc2)CC1 (racemic) | inactive | 2 µM | 16 µM | 3.25 µM | 3.64 µM | 8 | 0.36 µM
6 | CN1CCN(C(C(=O)Nc2ccc(NC(=O)c3ccccc3)cc2C(=O)c2ccccc2)c2ccccc2)CC1 (racemic) | inactive | 1.61 µM | 16 µM | 3.28 µM | 3.28 µM | 10 | 0.24 µM
7 | CC1CCN(C(=O)Nc2ccc(NC(=O)C(c3ccccc3)N3CCN(C)CC3)c(C(=O)c3ccccc3)c2)CC1 (configuration not stated) | inactive | > 16 µM |  |  |  |  | 4.97 µM
8 | CN1CCN(C(C(=O)Nc2ccc(NC(=O)c3cccnc3)cc2C(=O)c2ccccc2)c2ccccc2)CC1 (configuration not stated) | inactive | 2.26 µM | 37 µM | 7.02 µM | 5.06 µM | 16 | 5.12 µM
9 | CN1CCN(C(C(=O)Nc2ccc(NC(=O)c3cccc4ccccc34)cc2C(=O)c2ccccc2)c2ccccc2)CC1 (racemic) | inactive | 0.93 µM | 4 µM | 2.68 µM | 1.93 µM | 4 | 0.23 µM
10 | CN1CCN(C(C(=O)Nc2ccc(NC(=O)c3ccc4ccccc4c3)cc2C(=O)c2ccccc2)c2ccccc2)CC1 (racemic) | inactive | 0.24 µM | 4 µM | 2.64 µM | 1.98 µM | 17 | 0.04 µM
11 | CN1CCN(C(C(=O)Nc2ccc(NC(=O)CCc3ccccc3)cc2C(=O)c2ccccc2)c2ccccc2)CC1 (racemic) | inactive | 1.8 µM | 8 µM | 3.02 µM | 3.27 µM | 4 | 0.06 µM
12 | CN1CCN(C(C(=O)Nc2ccc(N(S(=O)(=O)c3ccccc3)S(=O)(=O)c3ccccc3)cc2C(=O)c2ccccc2)c2ccccc2)CC1 (racemic) | inactive | 1.24 µM | 12 µM | 3.12 µM | 3.01 µM | 10 | 0.04 µM
13 | CC(=O)Nc1ccc(NC(=O)C(c2ccccc2)N2CCN(C)CC2)c(C(=O)c2ccccc2)c1 (racemic) | inactive | 9.72 µM | 105 µM | 6.59 µM | 9.05 µM | 11 | 6.29 µM
14 | CN1CCN(C(C(=O)Nc2ccc(NS(=O)(=O)c3ccccc3)cc2C(=O)c2ccccc2)c2ccccc2)CC1 (racemic) | inactive | 0.91 µM | 26 µM | 2.92 µM | 5.38 µM | 29 | 0.89 µM
15 | CN1CCN(CC(=O)Nc2ccc(NC(=O)c3ccc4ccccc4c3)cc2C(=O)c2ccccc2)CC1 | inactive | 2.01 µM | 9 µM | 2.01 µM | 0.81 µM | 5 | 0.48 µM
16 | CCC(=O)Nc1ccc(NC(=O)C(c2ccccc2)N2CCN(C)CC2)c(C(=O)c2ccccc2)c1 (racemic) | inactive | 7.19 µM | 84 µM | 24.6 µM | 16.7 µM | 12 | 3.3 µM
17 | CN1CCN(CC(=O)Nc2ccc(NC(=O)c3ccccc3)cc2C(=O)c2ccccc2)CC1 | inactive | > 16 µM | > 109 µM | 83.2 µM | 49.4 µM | >7 | 
18 | CN1CCN(CC(=O)Nc2ccc(NC(=O)CCc3ccccc3)cc2C(=O)c2ccccc2)CC1 | inactive | 6.72 µM | 80 µM | 21.9 µM | 13.9 µM | 12 | 2.23 µM
